Screening results (PubChem BioAssay)
Rpn11 block – Rpn11 (human) deubiquitinase inhibition; O00487; human 26S proteasome, Ub4-pepOG fluorescence polarization; 20S core pre-blocked with epoxomicin; inhibition, % at 20 µM; 0.59% of 360,000 active; AID 588493;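 active = inhibition at 20 µM, scaled to each plate's controls, above about 33%, limit read from the data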
HNF4A DNA FP – change in binding of human HNF4 alpha to DNA; activity change, % at 10 µM; HNF4a-FITC DNA binding, fluorescence polarization, 1 h; AID 1224865; P41235; 0.3% of 360,000 active; in the data active = activity change above about 30%, passing the limit was not always enough
Target sequence (P41235 whole entry, looked up): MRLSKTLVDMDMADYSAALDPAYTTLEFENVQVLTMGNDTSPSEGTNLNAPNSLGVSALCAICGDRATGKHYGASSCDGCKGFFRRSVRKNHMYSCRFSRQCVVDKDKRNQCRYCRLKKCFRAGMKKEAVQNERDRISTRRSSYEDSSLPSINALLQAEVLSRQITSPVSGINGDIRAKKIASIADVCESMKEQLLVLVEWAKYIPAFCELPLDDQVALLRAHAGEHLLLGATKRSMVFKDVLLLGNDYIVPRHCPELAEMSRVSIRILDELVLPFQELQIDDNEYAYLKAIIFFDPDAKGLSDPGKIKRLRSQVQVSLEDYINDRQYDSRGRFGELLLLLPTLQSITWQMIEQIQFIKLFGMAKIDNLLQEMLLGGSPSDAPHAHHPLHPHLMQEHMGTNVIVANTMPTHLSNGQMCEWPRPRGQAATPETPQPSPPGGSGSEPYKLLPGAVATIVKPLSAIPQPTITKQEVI
SENP1 FRET inh – SENP1 (human) catalytic domain inhibition; Q9P0U3; recombinant SENP1 catalytic domain, CyPet-SUMO1-YPet FRET cleavage; inhibition, % at 10 µM; 0.21% of 360,000 active;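 active = inhibition at least 30% at 10 µM, raw YFP signal under a set limit, fluorescence ratio 0.5 to 1.5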;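 also: 0% = enzyme with DMSO and 100% = no enzyme wells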
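Assay system: hSENP1 catalytic domain, recombinant. Amount: SENP1 enzyme, 20 pM final. Schedule: 50 min reaction, RT, dark. Technique: FRET, CFP and YFP emission. Control set: no-enzyme wells low, DMSO-plus-enzyme wells high control.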
TPT1 inh – blocks Candida albicans tRNA 2'-phosphotransferase | 0.81% of 300,000 active | inhibition, % at 5 µM | recombinant caTPT1, FP RNA substrate dephosphorylation;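 active = inhibition above the mean of all tested compounds plus 3 SD, set per screening campaign, cut at about 24% in these data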;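 also: plate controls were DMSO alone for no effect and ferristatin control at 100 nM for full effect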
CSN inh – inhibitors of human CSN-mediated cullin deneddylation | Q92905 | Purified CSN, SCF-Nedd8-OG deneddylation, fluorescence polarization | inhibition, % at 12.5 µM | 0.38% of 360,000 active | AID 651999;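 active = pattern-corrected inhibition above about 35%, with an unprinted fluorescence ratio check between 0.5 and 1.5, limit read from the data, passing the limit was not always enough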;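 also: 0% = enzyme with substrate and 100% = substrate without enzyme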
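Schedule: reaction 90 min, room temperature / Assay system: HEK293T-derived human Csn5 enzyme / Input: Csn5 at 0.24 nM final / Measure: inhibition of Csn5 cleavage, % / Control set: substrate-only high control, full reaction low control / Technique: fluorescence polarization of the substrate / Buffer or medium: Tris/NaCl/DTT buffer, pH 7.5 / Reagent: SCFSkp2-Nedd8OG substrate at 10 nM final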
Active calls of the source: *; nt = no result given. Most compounds without a hit are left out; they make up all but 1.6% or so of the library.

SMILES | Rpn11 block | HNF4A DNA FP | SENP1 FRET inh | TPT1 inh | CSN inh
CCOc1cc(/C=C2/C(=N)N3C(=NC2=O)SN=C3S(C)(=O)=O)ccc1OC(=O)c1ccco1 | 62* | 34 | -70 | 8 | 25
CC(C)(C)c1csc(NC(=O)c2cccs2)n1 | -10 | -2 | 3 | -1 | 3
Cc1cc(C(=O)COC(=O)c2cc(Cl)c(O)c(Cl)c2)c(C)n1C | -31 | -23 | 2 | nt | 42*
CC(=O)OC1CC[C@@]2(C)C(CCC3C2CC(=O)[C@@]2(C)C3CC3CC(C)=CC(=O)C32)C1 (some centres undefined) | -7 | 1 | 1 | nt | 0
Brc1ccc(-c2nnc3ccc(Nc4ccccc4)nn23)cc1 | nt | nt | nt | 6 | nt
C[C@H]1CC[C@@]2(O[C@H](CCO)C[C@H](O)[C@H]2O)O1 | -3 | 2 | -2 | -2 | 0
O=c1/c(=C\c2ccc(O)cc2)sc2nc(-c3ccccc3)c(-c3ccccc3)n12 | 28 | 52* | -23 | 15 | 13
CN(C)C(=O)c1ccc(Oc2ccc(C(=O)N(C)C)cc2)cc1 | -5 | 37* | 1 | -4 | 3
O=C(O)C1=CCC(c2ccc(Cl)c(Cl)c2)N(S(=O)(=O)c2ccc(F)cc2)C1c1cccc(F)c1 (centres undefined) | nt | -3 | -1 | nt | 1
Nc1nnnn1/N=C/c1cc(Cl)cc(Cl)c1OCc1ccc(Cl)cc1Cl | -3 | 2 | 53* | 0 | -1
CN1\C(=C/C=C/C=C/C=[N+](C)C)C(C)(C)c2ccccc21 | nt | 102* | 44 | nt | 120
C#CCN1CCc2onc(-c3ccc(Br)cc3)c2C1=O | nt | 5 | 0 | nt | -1
S=c1[nH]nc(C2CCCCC2)n1/N=C/c1ccc(Br)s1 | 1 | 35* | 0 | -1 | 5
CC1(C(=O)NS(=O)(=O)c2cccc(Cl)c2)CCN1C(=O)c1ccccc1CCc1ccccc1 (centres undefined) | 1 | 0 | 2 | nt | 0
NC1=NC[C@H](Cc2ccccc2)N1CCc1cccc(F)c1 | 9 | 10 | 0 | -2 | 63*
N#Cc1cnc2nc1NCCCCCCC2 | -4 | 0 | 0 | nt | -1
Cn1c(C(=O)NC2CCCCCC2)cc2c(=O)n(C)c3ccccc3c21 | -7 | -1 | 5 | -4 | -2
CSc1nc(-c2ccccc2)nc(NC(=O)c2ccccc2)c1C(C)=O | 0 | 6 | -3 | -2 | 5
O=C(O)CCCN1C(=O)/C(=C\c2ccccc2OCc2ccccc2)SC1=S | 0 | 51* | -4 | -2 | 4
CSc1cccc(-c2nnc(NC(=O)c3cccc(N4C(=O)CCC4=O)c3)o2)c1 | -4 | 0 | -1 | 0 | 3
CN1/C(=C\C=N\NC(=O)c2cccnc2)C(C)(C)c2ccccc21 | 4 | 4 | -86 | 0 | -2
CC(=O)c1ccc(-n2nncc2-c2ccc([N+](=O)[O-])cc2)cc1 | 5 | 1 | 2 | 2 | -1
O=C1/C(=C/c2ccc(N3CCOCC3)o2)SC(=Nc2ccccc2)N1CCc1c[nH]c2ccccc12 | nt | 89 | -25 | 148* | -72
Cc1ccc(O)c(N=CC2=C(O)c3ccccc3C2=O)c1 | 11 | -1 | 42* | 3 | -1
Cc1ccc(C(=O)N/C(=C/c2ccco2)C(=O)Nc2cccc(C)c2)cc1 | 25 | 10 | -6 | 13 | 10
SMILES | Rpn11 block | HNF4A DNA FP | SENP1 FRET inh | TPT1 inh | CSN inh
O=C(NCc1cccc(Cl)c1)c1ccc2ccccc2n1 | 5 | 1 | 1 | 2 | -3
O=C1NC(=Nc2ccccc2)S/C1=C/c1cccs1 | -7 | 64* | -2 | -1 | -1
CCN(CC)C(=O)C(=O)c1cccn1-c1ccccc1C#N | -14 | -35 | 1 | -7 | 1
CC12CCC(=O)N1C(C(=O)N1CCN(S(=O)(=O)c3ccc(Br)cc3Cl)CC1)CS2 (centres undefined) | -9 | -2 | 1 | -5 | 4
C#CCOCCOCCOCCNc1nc(N2CCN(C(=O)CCCCCCCCCCNC(=O)[C@H](CCCCN)n3cc(C)nn3)CC2)nc(N2CCN(C(=O)CCCCCCCCCCNC(=O)[C@@H]([C@H](C)CC)n3cc(CCCCCN)nn3)CC2)n1 | 67* | 165 | -16 | -3 | 111*
COc1ccc(-c2nnc(SCc3csc(N)n3)n2C)cc1 | 5 | 37* | -2 | -1 | -5
CCn1c(O)c(/C=N/NC(=O)c2ccncc2)c(=O)n(CC)c1=S | nt | 78* | -21 | nt | 131
COC(=O)c1ccc2c(=O)n(CCN3CCOCC3)c(SCC(=O)Nc3ccc(C)cc3)nc2c1 | 1 | 4 | -1 | -3 | 1
Cc1ccc(/C=c2\sc3nc(-c4cccs4)nn3c2=O)o1 | 32 | 1 | -23 | 9 | 44*
CCOc1cc(-c2cc(-c3ccccc3)nc(N)c2C#N)ccc1O | 3 | 28* | -1 | 0 | 1
C=CCN1C(=O)S/C(=C/c2ccc(Sc3nc4ccccc4[nH]3)o2)C1=O | 10 | 117 | -43 | -1 | 2
O=C(Cc1n[nH]c(=O)[nH]c1=O)N/N=C/c1ccccc1 | 0 | -1 | -1 | -1 | -1
O=c1c(O)c(-c2cc(O)c(O)c(O)c2)oc2cc(O)cc(O)c12 | 36 | 2 | 84* | 22 | 20
Cc1ccc(S(=O)(=O)N2C[C@H]3[C@H]4C(=O)N(C5CCCCC5)C(=O)[C@H]4CC(=O)[C@H]3[C@@H]2c2ccccc2Cl)cc1 | 13 | 0 | -6 | nt | 36*
COc1ccc(NC(=O)CCc2nnc3ccc(NCc4ccc5c(c4)OCO5)nn23)cc1 | 20 | 3 | -9 | -6 | 36*
COc1ccc(OC)c(CNC(=O)CCC(=O)N2Cc3cccc(OC)c3Oc3ncccc32)c1 | -4 | 0 | 0 | -1 | 4
Oc1oc(-c2cccc3ccccc23)nc1/C=N/c1nccs1 | 34 | -2 | -28 | 31* | 13
CCOC(=O)C1=C(COC(=O)c2ccc(Br)c(S(=O)(=O)N3CCOCC3)c2)NC(=O)NC1C (centres undefined) | 1 | -2 | -1 | nt | 3
C[C@@H]1CN([C@H](C)CO)C(=O)c2cc(Br)cnc2O[C@@H]1CN(C)Cc1ccc(-c2ccccc2)cc1 | -1 | -4 | 1 | nt | 6
COc1ccc(NC(=O)CSc2nc3sc4c(c3c(=O)n2-c2ccc(OC)cc2)CCN(C)C4)cc1 | 16 | 6 | -104 | 2 | 98*
COC(=O)C1=NN(C(=O)c2cccc(Br)c2)C(O)(c2ccc(Cl)cc2)C1 (centres undefined) | 20 | 9 | 65* | 22 | 13
Clc1ccc2nc(-c3ccco3)c(Cc3ccccc3)n2c1 | 5 | 0 | -5 | nt | 36*
COc1cc(/C=C(\CC(=O)O)c2nc3ccccc3s2)cc(OC)c1O | 11 | 4 | 57* | 1 | -2
CCc1ccc2c(CN3CCC(C(=O)OC)CC3)cc(=O)oc2c1 | -4 | 84* | -1 | 0 | -1
O=c1cc2c(=O)oc3cc(O)c(O)oc3c2c(O)c1O | -6 | -81 | 30* | nt | 70
CC(C)CSC1=NSC2=NC(=O)/C(=C\c3ccccc3)C(=N)N12 | 2 | -1 | -4 | 5 | -6
